Laboratory results from ChEMBL document CHEMBL1949548, “A β-tryptase inhibitor with a tropanylamide scaffold to improve in vitro stability and to lower hERG channel binding affinity” (Bioorg Med Chem Lett, 2012).

What was measured:
[1] = Metabolic stability in human liver microsomes after 20 mins; type: ADME, Microsome
In short: (§1)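 Liver microsomal fractions prepared by centrifugation. Compound incubated with the fractions for 20 min before the reaction was stopped. Stability expressed as percent of compound metabolized.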

[2] = Metabolic stability in rat liver microsomes after 20 mins; type: ADME, Microsome; in short: as §1
[3] = Chemical stability in presence of human semicarbazide-sensitive amine oxidase assessed as compound remaining; type: physicochemical
In short: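 Human semicarbazide-sensitive amine oxidase (hSSAO) stability read as percent of compound remaining after 24 h.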

[4] = target: T1, hERG (KCNH2) (Homo sapiens, UniProt Q12809); assay: Inhibition of human ERG at 1 uM by whole-cell patch clamp electrophysiology assay
In short: (§2)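 hERG potassium channel expressed in Chinese hamster ovary cells. Channel currents recorded by whole-cell patch clamp electrophysiology, with percent inhibition of current reported.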

[5] = target: Cytochrome P450 3A4 (Homo sapiens, UniProt P08684); assay: Inhibition of human CYP3A4 using midazolam as substrate by LC-MS/MS analysis; type: ADME
In short: (§3)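 Direct-acting CYP inhibition was run in human liver microsomes. Activity was read by LC–MS/MS of marker-substrate turnover: midazolam for CYP3A4 and dexotromethorphan for CYP2D6. IC50 values were derived.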

[6] = target: Cytochrome P450 2D6 (Homo sapiens, UniProt P10635); assay: Inhibition of human CYP2D6 using dexotromethorphan as substrate by LC-MS/MS analysis; type: ADME; in short: as §3
[7] = target: T1, hERG (KCNH2); assay: Inhibition of human ERG at 10 uM by whole-cell patch clamp electrophysiology assay; in short: as §2
[8] = target: Voltage-gated inwardly rectifying potassium channel KCNH2 (Homo sapiens, UniProt Q12809); assay: Inhibition of human ERG by whole-cell patch clamp electrophysiology assay
In short: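 hERG potassium channel expressed in Chinese hamster ovary cells; channel currents recorded by whole-cell patch clamp electrophysiology.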

[9] = Inhibition of human tryptase-beta using S-2366 as substrate by chromogenic assay

Cytochrome P450 3A4, sequence (P08684 whole entry): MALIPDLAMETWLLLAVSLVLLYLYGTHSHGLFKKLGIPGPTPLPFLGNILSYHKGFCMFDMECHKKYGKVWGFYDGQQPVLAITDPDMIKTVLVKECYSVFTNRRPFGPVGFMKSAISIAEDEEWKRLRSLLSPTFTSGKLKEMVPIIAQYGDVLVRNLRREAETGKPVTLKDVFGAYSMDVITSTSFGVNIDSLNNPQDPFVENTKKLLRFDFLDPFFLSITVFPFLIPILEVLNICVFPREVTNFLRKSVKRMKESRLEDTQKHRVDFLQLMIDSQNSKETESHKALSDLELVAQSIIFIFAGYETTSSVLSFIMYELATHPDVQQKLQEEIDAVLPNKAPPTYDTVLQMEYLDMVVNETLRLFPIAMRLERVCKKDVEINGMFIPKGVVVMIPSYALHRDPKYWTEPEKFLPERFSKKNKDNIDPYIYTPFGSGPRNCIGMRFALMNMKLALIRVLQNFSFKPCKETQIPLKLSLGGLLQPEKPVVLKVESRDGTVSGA
T1 sequence (Q12809 whole entry): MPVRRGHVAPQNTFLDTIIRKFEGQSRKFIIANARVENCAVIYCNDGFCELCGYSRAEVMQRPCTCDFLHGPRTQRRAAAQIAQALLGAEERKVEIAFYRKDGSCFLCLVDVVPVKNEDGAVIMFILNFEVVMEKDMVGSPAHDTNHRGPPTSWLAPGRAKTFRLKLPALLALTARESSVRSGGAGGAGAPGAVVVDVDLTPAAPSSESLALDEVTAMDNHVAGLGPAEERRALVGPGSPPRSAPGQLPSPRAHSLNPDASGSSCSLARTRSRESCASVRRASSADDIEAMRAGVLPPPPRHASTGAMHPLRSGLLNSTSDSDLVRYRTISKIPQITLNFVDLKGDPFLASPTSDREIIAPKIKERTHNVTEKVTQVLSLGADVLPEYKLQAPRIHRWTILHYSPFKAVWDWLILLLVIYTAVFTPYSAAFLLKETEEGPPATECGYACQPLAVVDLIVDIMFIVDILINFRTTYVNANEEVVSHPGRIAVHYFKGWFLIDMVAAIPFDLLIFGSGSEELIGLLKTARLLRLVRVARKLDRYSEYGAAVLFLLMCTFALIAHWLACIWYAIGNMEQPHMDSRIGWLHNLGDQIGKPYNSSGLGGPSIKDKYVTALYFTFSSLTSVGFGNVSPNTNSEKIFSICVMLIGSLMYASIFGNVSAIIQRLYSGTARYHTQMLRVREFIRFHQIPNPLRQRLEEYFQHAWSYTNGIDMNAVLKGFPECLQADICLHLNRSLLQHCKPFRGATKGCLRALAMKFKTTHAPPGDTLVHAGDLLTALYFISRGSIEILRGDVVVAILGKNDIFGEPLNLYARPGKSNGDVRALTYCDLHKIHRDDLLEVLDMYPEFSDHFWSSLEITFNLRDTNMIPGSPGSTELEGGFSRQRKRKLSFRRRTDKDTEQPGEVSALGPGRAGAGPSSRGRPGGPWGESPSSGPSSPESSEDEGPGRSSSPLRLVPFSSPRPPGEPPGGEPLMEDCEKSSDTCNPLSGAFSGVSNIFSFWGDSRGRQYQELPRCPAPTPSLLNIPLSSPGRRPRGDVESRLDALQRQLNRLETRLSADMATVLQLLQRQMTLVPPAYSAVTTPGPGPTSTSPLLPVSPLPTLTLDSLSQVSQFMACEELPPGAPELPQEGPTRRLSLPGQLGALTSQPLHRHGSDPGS
Cytochrome P450 2D6, sequence (P10635 whole entry): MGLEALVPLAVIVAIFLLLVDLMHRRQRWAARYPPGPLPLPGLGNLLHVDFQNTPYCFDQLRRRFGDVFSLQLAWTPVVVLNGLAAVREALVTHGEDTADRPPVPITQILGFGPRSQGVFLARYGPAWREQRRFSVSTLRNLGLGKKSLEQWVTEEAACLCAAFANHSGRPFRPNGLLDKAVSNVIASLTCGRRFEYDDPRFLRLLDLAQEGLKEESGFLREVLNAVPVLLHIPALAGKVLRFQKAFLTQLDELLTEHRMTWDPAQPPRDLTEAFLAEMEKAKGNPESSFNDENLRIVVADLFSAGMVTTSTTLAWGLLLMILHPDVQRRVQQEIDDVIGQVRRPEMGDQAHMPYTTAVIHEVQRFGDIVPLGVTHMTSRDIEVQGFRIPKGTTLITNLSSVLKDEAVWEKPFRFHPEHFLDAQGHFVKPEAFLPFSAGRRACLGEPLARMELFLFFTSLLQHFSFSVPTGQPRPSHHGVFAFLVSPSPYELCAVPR
Voltage-gated inwardly rectifying potassium channel KCNH2, sequence (Q12809 whole entry): as the sequence (Q12809 whole entry) above

SMILES	metabolized at 20 min [1] [%]	metabolized at 20 min [2] [%]	Stability [3] [%]	inhibition at 1 µM [4] [%]	IC50 [5] [µM]	IC50 [6] [µM]	inhibition at 10 µM [7] [%]	IC50 [8] [nM]	Ki [9] [nM]
CCCOc1sc(C(=O)N2[C@H]3CC[C@H]2CC(c2cc(CN)ccc2F)C3)c(C)c1Br (some centres undefined)	7	0	86	14	5.3	6.9	36		
CCCOc1sc(C(=O)N2CCC(c3cccc(CN)c3)CC2)c(C)c1Br	26	6	70		4.7	2.5		1000	22
